Assay results pooled from the literature.
Lines come from different studies, so protocols differ.
Medium: plasma
Route: oral

| SMILES | test system | setting | Vd/F [L] |
| --- | --- | --- | --- |
| C[C@@H](c1ccc2nccn2c1)n1nnc2ncc(-c3cnn(C)c3)nc21 | human | 600 mg | 506 |
| N#CN1C[C@H](n2nc(-c3ccc(Oc4ccc(Cl)cn4)cc3)c(C(N)=O)c2N)CCC12CC2 | human | 600 mg, fasted | 1060 |
| C[C@@]1(c2cc(NC(=O)c3ccc(C#N)cn3)ccc2F)C=CSC(N)=N1 | human | 3 mg, single dose | 235 |
| COc1cc(C(=O)NC2CCN(C)CC2)c(F)cc1Nc1ncc(C(F)(F)F)c(Oc2cccc3c2C(=O)N(C)C3)n1 | human | 10 mg, multiple doses, once daily, patients | 776 |
| c1cnc2ccc(Nc3nc(NC4CC4)c4nc[nH]c4n3)cc2c1 | human | 50 mg/m², patients | 597 |
| CO[C@H]1CC[C@H](N2C(=O)CNc3ncc(-c4ccc(C(C)(C)O)nc4)nc32)CC1 | human | 15 mg, patients | 192 |
| CC(C)(C)OC[C@@H]1C(=O)NCCN1C(=O)C[C@H](N)Cc1cc(F)c(F)cc1F | male human | 5 mg, multiple doses, steady state | 1960 |
| Cc1cc(Nc2cc(N3CCN(C)CC3)nc(/C=C/c3ccccc3)n2)n[nH]1 | human | 120 mg/m², patients | 2440 |
| COc1ccc([C@@H]2CN(C(=O)[C@@H](O)CO)C[C@@]2(C)[C@@H](C)O)cc1OC1CN(c2ccc(C)cn2)C1 | human | 0.1 mg, single dose, healthy volunteers | 23.8 |
| CCOc1cc2ncc(C#N)c(Nc3ccc(OCc4ccccn4)c(Cl)c3)c2cc1NC(=O)/C=C/[C@H]1CCCN1C | human | 80 mg, single dose | 4110 |
| COC(=O)N[C@@H](C)CNc1nccc(-c2cn(C(C)C)nc2-c2cc(Cl)cc(NS(C)(=O)=O)c2F)n1 | human | 50 mg, single dose | 260 |
| CC(C)(Sc1ccncc1-c1ccc(C#N)c2ccccc12)C(=O)O | male human | 2 mg, single dose, fasted, healthy volunteers | 394 |
